Laboratory results reported in PubChem BioAssay.
Calls of active or inactive are those of the source.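 Rule for the calls, unless noted: active = viability at or below 30% in both replicate assays; inconclusive = viability at or below 30% in just one of the two assays; inactive = the rest.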

Tests used:
[1] = Her2 expression decrease, cell viability multiplex – SKBR3 breast tumor cells, AlphaScreen, ATP viability, primary screen (AID 461;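 active = Her2 level under about 52% in both replicate screens, with viability over 70% of control, limit read from the data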;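 for Her2 level: lower value means less Her2 protein in the cells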;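 for viability: percent of carrier control wells set as 100% viability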); details: SKBR3 Her2 protein level, 18-24 h, measured here: SKBR3 viability, ATP luminescence, at 10 µM
[2] = biological target: Receptor tyrosine-protein kinase erbB-2 (Homo sapiens) (UniProt P04626); assay: as above; details: 18-24 h, at 10 µM, stronger effect = lower value
Receptor tyrosine-protein kinase erbB-2 (Homo sapiens), sequence (P04626 whole entry, looked up): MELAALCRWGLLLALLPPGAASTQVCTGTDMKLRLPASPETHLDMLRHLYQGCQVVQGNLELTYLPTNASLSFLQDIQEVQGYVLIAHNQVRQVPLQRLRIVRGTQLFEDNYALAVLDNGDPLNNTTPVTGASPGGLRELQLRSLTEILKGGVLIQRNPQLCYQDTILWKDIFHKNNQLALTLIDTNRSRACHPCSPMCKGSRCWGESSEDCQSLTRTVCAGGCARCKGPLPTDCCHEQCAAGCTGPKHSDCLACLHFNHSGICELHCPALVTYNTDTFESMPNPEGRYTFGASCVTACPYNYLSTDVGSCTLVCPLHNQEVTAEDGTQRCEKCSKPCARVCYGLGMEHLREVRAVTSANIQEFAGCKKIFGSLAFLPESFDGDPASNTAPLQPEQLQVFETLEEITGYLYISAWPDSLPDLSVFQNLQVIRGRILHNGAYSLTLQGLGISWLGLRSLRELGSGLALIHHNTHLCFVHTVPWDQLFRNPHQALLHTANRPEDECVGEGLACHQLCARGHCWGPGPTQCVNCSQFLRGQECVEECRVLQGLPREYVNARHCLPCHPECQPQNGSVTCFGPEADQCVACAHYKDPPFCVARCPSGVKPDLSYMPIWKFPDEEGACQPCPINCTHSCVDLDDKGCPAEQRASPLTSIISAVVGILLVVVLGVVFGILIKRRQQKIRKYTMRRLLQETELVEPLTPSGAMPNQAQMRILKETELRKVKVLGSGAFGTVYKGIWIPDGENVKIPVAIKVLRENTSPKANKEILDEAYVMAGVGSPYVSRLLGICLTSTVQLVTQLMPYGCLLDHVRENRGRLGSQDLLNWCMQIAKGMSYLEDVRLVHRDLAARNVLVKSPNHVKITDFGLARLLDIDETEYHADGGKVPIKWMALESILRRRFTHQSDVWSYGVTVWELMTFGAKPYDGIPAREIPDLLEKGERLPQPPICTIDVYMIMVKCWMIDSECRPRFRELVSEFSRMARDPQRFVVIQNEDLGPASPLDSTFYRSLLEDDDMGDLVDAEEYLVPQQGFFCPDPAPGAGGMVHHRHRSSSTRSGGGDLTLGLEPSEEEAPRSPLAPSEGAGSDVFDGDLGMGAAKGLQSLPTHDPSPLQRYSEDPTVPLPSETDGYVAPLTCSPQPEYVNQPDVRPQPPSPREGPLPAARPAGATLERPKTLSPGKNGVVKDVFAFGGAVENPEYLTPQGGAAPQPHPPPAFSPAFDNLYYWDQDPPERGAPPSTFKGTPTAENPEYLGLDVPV

[3] = reduced viability of SK-BR-3 breast cancer cells – cell-based, 24 h, human, pilot screen (AID 572;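 active = viability at or below 10% of carrier control in both of two separate runs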;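 note: compound exposure lasted between 18 and 24 h rather than exactly 24 h; 100% = carrier-treated control wells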); details: SK-BR-3 viability, CellTiter-Glo luminescence, at 10 µM, stronger effect = lower value
[4] = HUVEC growth inhibition – cell-based, human, primary screen (AID 575); details: HUVEC proliferation, CellTiter-Glo luminescence, 72 h; at 10 µM; stronger effect = lower value;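 note: 100% = median of untreated cell wells with 0.1% DMSO on each plate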
In short: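 Timing: 72 h treatment at 37 °C; material: HUVEC primary cells; technique: CellTiter-Glo luminescence measuring cellular ATP; controls: vehicle and MePR control wells; measure: percent of median DMSO-control luminescence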

[5] = H69AR cell proliferation blockers – human, duplicate replicates, primary screen (AID 580;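 active = viability at or under a set limit in both replicates, limit being median viability minus 3 SD, cut at about 48% in these data, passing the limit was not always enough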;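 note: 100% = mean luminescence of untreated wells and 0% = no signal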); details: H69AR lung tumor cells viability, ATP luminescence, 72 h; at 10 µM; stronger effect = lower value
[6] = MRP1 drug-resistance reversers in H69AR cells – cell-based, doxorubicin co-treatment, pilot screen (AID 601;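 active = viability loss from added drug above about 55%, and viability with drug at most 40%, in both replicates, limit read from the data, passing the limit was not always enough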); details: CellTiter-Glo, 72 h, at 10 µM; for differential viability (reversal): stronger effect = higher value
[7] = yeast transport mutant growth inhibition pilot in 384-well plates, post-Golgi transport modulator project (AID 636; in the data active = inhibition above about 31%); details: absorbance 615 nm, about 18 h, stronger effect = higher value
[8] = growth suppression of yeast trafficking mutant, preliminary HTS, modulators of trafficking downstream of Golgi apparatus project, 1536-format plate, OD 615 nm (AID 637; in the data active = inhibition above about 30%); details: yeast transport mutant growth, absorbance 615 nm, 18 h; stronger effect = higher value
[9] = H69AR cells + 2 uM doxorubicin, measured here: viability with 2 uM doxorubicin, stronger effect = lower value
[10] = H69AR cells, compound alone cytotoxicity

SMILES | viability [1] [%] | Her2 level [2] | viability [3] | viability [4] | viability [5] | differential viability (reversal) ([6]; H69AR cells + 2 uM doxorubicin) | viability [6, 9] [%] | viability [6, 10] [%] | inhibition [7] | inhibition [8]
Cc1c(Cl)cnc(NC(=O)COC(=O)C(NC(=O)c2ccco2)C(C)C)c1Cl (stereo not given) | 86 | 85% (inactive) | 86% (inactive) | 92.4% (inactive) | 83.2% (inactive) | 10.7% (inactive) | 72.5 | 83.2 | -1.89% (inactive) | -4.76% (inactive)
COCCNS(=O)(=O)c1cc(F)ccc1OC | 90 | 99.5% (inactive) | 90% (inactive) | 95.1% (inactive) | 103% (inactive) | 5.13% (inactive) | 97.6 | 103 | -4.32% (inactive) | -5.74% (inactive)
O=c1cc(CN2CCN(c3ccc(F)cc3)CC2)nc2sccn12 | 85 | 118% (inactive) | 85% (inactive) | 87.9% (inactive) | 87.2% (inactive) | -4.83% (inactive) | 92.1 | 87.2 | 5.45% (inactive) | -14.2% (inactive)
O=C(NCCCCNC(=O)c1c(F)c(F)c(F)c(F)c1F)c1c(F)c(F)c(F)c(F)c1F | 98.5 | 76.5% (inactive) | 98.5% (inactive) | 97.2% (inactive) | 89.4% (inactive) | 10.4% (inactive) | 78.9 | 89.4 | -6.27% (inactive) | -3.17% (inactive)
CCN(C#N)c1nc(NC(C)C)nc(NC(C)C)n1 | 96.5 | 93% (inactive) | 96.5% (inactive) | 97.6% (inactive) | 93.6% (inactive) | 4.81% (inactive) | 88.8 | 93.6 | -4.46% (inactive) | -7.17% (inactive)
Cc1cc(=O)oc2ccc(OCC(=O)N3CCC(C)CC3)cc12 | 87 | 90% (inactive) | 87% (inactive) | 92.3% (inactive) | 96.3% (inactive) | 5.65% (inactive) | 90.7 | 96.3 | -1.05% (inactive) | 1.15% (inactive)
Cc1ccccc1CS(=O)(=O)CCC(=O)N1CCN(c2ccc(N3CCOCC3)nn2)CC1 | 91.5 | 81% (inactive) | 91.5% (inactive) | 97.1% (inactive) | 103% (inactive) | 10.7% (inactive) | 92.7 | 103 | -2.24% (inactive) | -0.73% (inactive)
Cc1cc(C)nc(SCC(=O)Nc2ccc(S(=O)(=O)Nc3nccs3)cc2)n1 | 110 | 107% (inactive) | 110% (inactive) | 97.4% (inactive) | 95.7% (inactive) | 4.67% (inactive) | 91 | 95.7 | -1.76% (inactive) | 5.9% (inactive)
Cn1cccc1C1NC(=O)c2c(sc3c2CCC(C(C)(C)C)C3)N1 (stereo not given) | 110 | 77.5% (inactive) | 110% (inactive) | 125% (inactive) | 90.4% (inactive) | -11% (inactive) | 101 | 90.4 | -9.86% (inactive) | 1.67% (inactive)
CC(C)(C)n1cnc2cc(NS(=O)(=O)c3ccc(Br)cc3)ccc21 | 104 | 69.5% (inactive) | 104% (inactive) | 80.2% (inactive) | 87% (inactive) | -8.39% (inactive) | 95.4 | 87 | -1.58% (inactive) | -0.48% (inactive)
COc1cccc(C2C(C#N)=C(N)OC3=C2C(=O)CCC3)c1OC(=O)c1ccco1 (stereo not given) | 106 | 84% (inactive) | 106% (inactive) | 83.6% (inactive) | 99.7% (inactive) | 13.1% (inactive) | 86.6 | 99.7 | -4.53% (inactive) | 3.71% (inactive)
Cc1cccc(NC(=O)CSc2nnc(-c3cc(C)n(-c4ccccc4)c3C)o2)c1C | 115 | 91% (inactive) | 115% (inactive) | 66.3% (inactive) | 76.2% (inactive) | -3.98% (inactive) | 80.2 | 76.2 | 0.26% (inactive) | -6.03% (inactive)
COCCn1c(C)cc(C(=O)CSc2nc3ccccc3c(=O)[nH]2)c1C | 88.5 | 67% (inactive) | 88.5% (inactive) | 64.6% (inactive) | 80.9% (inactive) | -8.01% (inactive) | 88.9 | 80.9 | -5.47% (inactive) | -3.61% (inactive)
CCCCCc1c(O)c2ccccc2[nH]c1=O | 108 | 91.5% (inactive) | 108% (inactive) | 124% (inactive) | 98.1% (inactive) | 3.62% (inactive) | 94.5 | 98.1 | -1.71% (inactive) | 2.46% (inactive)
COC(=O)c1cc(OC)c(OCc2cc(C(=O)OC)oc2C)c(OC)c1 | 95 | 89.5% (inactive) | 95% (inactive) | 107% (inactive) | 90.7% (inactive) | 1.03% (inactive) | 89.7 | 90.7 | -9.32% (inactive) | 1.8% (inactive)
CC(C)(C)Cc1nc(-c2ccccn2)no1 | 95.5 | 114% (inactive) | 95.5% (inactive) | 88.4% (inactive) | 100% (inactive) | 7.35% (inactive) | 92.9 | 100 | -1.82% (inactive) | -3.67% (inactive)
